# Calls of active or inactive are those of the source. The calls are words filed in the database; no cut-off is given here.
# How the values were obtained:
# Rattus norvegicus [1] = test: Percentage of fall in systolic blood pressure (SBP) at the following hours after dosing at 75 mg/kg (po) at 24 hr in spontaneously hypertensive rats(SHR); type: functional, Artery
# Procedure, shortened: (§1)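 Male spontaneously hypertensive rats (Wistar-Kyoto strain), unanesthetized, dosed orally; systolic pressure measured by indirect tail cuff. Before each reading, rats warmed at 35-37 °C for 15-20 min to dilate the caudal artery. Five rats per treatment group; result is percentage fall in systolic pressure versus untreated control. Significance tested against control.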
# Rattus norvegicus [2] = test: Percentage of fall in systolic blood pressure (SBP) at the following hours after dosing at 75 mg/kg (po) at 2 hr in spontaneously hypertensive rats(SHR):NS means not significant; type: functional, organism-based; set-up: dose 75 mg/kg; settings: Artery; procedure, shortened: as §1
# Rattus norvegicus [3] = test: Percentage of fall in systolic blood pressure (SBP) at the following hours after dosing at 75 mg/kg (po) at 5 hr in spontaneously hypertensive rats(SHR); type: functional, Artery; procedure, shortened: as §1
# Rattus norvegicus [4] = test: Percentage of fall in systolic blood pressure (SBP) at the following hours after dosing at 75 mg/kg (po) at 7.5 hr in spontaneously hypertensive rats(SHR); type: functional, Artery; procedure, shortened: as §1
# Rattus norvegicus [5] = test: […] systolic blood pressure (SBP) for compound-treated group relative to the value for untreated control at 75 mg/kg dose (po) in spontaneously hypertensive rats(SHR); type: functional, Artery; procedure, shortened: as §1
# Rattus norvegicus [6] = test: Evaluated for the percentage inhibition of the depressor response of isoproterenol (0.25 mg/kg, iv) in spontaneously hypertensive rats at 150 mg/kg peroral dose; NI means no inhibition at 10 mg/kg, iv
# Rattus norvegicus [7] = test: Percentage of fall in systolic blood pressure (SBP) at the following hours after dosing at 75 mg/kg (po) at 24 hr in spontaneously hypertensive rats(SHR); NS means not significant; type: functional, organism-based; set-up: dose 75 mg/kg; settings: Artery; procedure, shortened: as §1
# Rattus norvegicus [8] = test: Percentage of fall in systolic blood pressure (SBP) at the following hours after dosing at 75 mg/kg (po) at 2 hr in spontaneously hypertensive rats(SHR); NS means not significant; type: functional, organism-based; set-up: dose 75 mg/kg; settings: Artery; procedure, shortened: as §1
# Rattus norvegicus [9] = test: Percentage of fall in systolic blood pressure (SBP) at the following hours after dosing at 75 mg/kg (po) at 5 hr in spontaneously hypertensive rats(SHR); NS means not significant; type: functional, organism-based; set-up: dose 75 mg/kg; settings: Artery; procedure, shortened: as §1
# Rattus norvegicus [10] = test: Percentage of fall in systolic blood pressure (SBP) at the following hours after dosing at 75 mg/kg (po) at 7.5 hr in spontaneously hypertensive rats(SHR) NS means not significant; type: functional, organism-based; set-up: dose 75 mg/kg; settings: Artery; procedure, shortened: as §1
# Adrenergic receptor beta [11] = molecular target: T1, Adrenergic receptor beta (Rattus norvegicus, UniProt P18090+P10608+P26255); test: Evaluated for beta-receptor affinity, determined in rat brain membrane fraction with [3H]- dihydroalprenolol; type: cell membranes
# Procedure, shortened: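 Rat brain with cerebellum removed, homogenized in ice-cold 50 mM Tris-HCl pH 8.0 and spun at 50000g for 15 min, pellet washed once more the same way. Binding used 0.4-0.6 mg protein, 1 nM [3H]dihydroalprenolol, 50 mM Tris pH 8.0, and 5-10 competitor concentrations. IC50 read visually from a semilog plot; Ki from Cheng-Prusoff with KD approximately 1 nM.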
# Rattus norvegicus [12] = test: Percentage of fall in systolic blood pressure (SBP) after dosing at 17 mg/kg (po) at 24 hr in spontaneously hypertensive rats(SHR); type: functional, Artery; procedure, shortened: as §1
# Rattus norvegicus [13] = test: Percentage of fall in systolic blood pressure (SBP) after dosing at 17 mg/kg (po) at 2 hr in spontaneously hypertensive rats(SHR). NS means not significant; type: functional, organism-based; set-up: dose 17 mg/kg; settings: Artery; procedure, shortened: as §1
# Rattus norvegicus [14] = test: Percentage of fall in systolic blood pressure (SBP) after dosing at 17 mg/kg (po) at 5 hr in spontaneously hypertensive rats(SHR); type: functional, Artery; procedure, shortened: as §1
# Rattus norvegicus [15] = test: Percentage of fall in systolic blood pressure (SBP) after dosing at 17 mg/kg (po) at 7.5 hr in spontaneously hypertensive rats(SHR); type: functional, Artery; procedure, shortened: as §1
# Rattus norvegicus [16] = test: Percentage of fall in systolic blood pressure (SBP) after dosing at 8 mg/kg (po) at 2 hr in spontaneously hypertensive rats(SHR). NS means not significant; type: functional, organism-based; set-up: dose 8 mg/kg; settings: Artery; procedure, shortened: as §1
# Rattus norvegicus [17] = test: Percentage of fall in systolic blood pressure (SBP) after dosing at 8 mg/kg (po) at 7.5 hr in spontaneously hypertensive rats(SHR); type: functional, Artery; procedure, shortened: as §1
# Rattus norvegicus [18] = test: Percentage of fall in systolic blood pressure (SBP) after dosing at 8 mg/kg at 24 hr in spontaneously hypertensive rats(SHR). NS means not significant; type: functional, organism-based; set-up: dose 8 mg/kg; settings: Artery; procedure, shortened: as §1
# Rattus norvegicus [19] = test: Percentage of fall in systolic blood pressure (SBP) at the following hours after dosing at 8 mg/kg (po) at 5 hr in spontaneously hypertensive rats(SHR); type: functional, Artery; procedure, shortened: as §1
# Rattus norvegicus [20] = test: Evaluated for the percentage inhibition of the depressor response of isoproterenol (0.25 mg/kg, iv) in spontaneously hypertensive rats at 150 mg/kg perorally; NI means no inhibition at 10 mg/kg, iv; type: functional, organism-based
# Procedure, shortened: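 Male SHR, three per group, dosed orally 150 mg/kg as suspension in 4% Clearjel. At 4 h, anesthetized with sodium pentobarbital (45 mg/kg, ip); femoral artery and vein cannulated; arterial pressure monitored continuously. Isoproterenol given iv in 0.1 mL saline; depressor response compared with Clearjel vehicle-treated rats as percentage inhibition.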
# Rattus norvegicus [21] = test: […] systolic blood pressure (SBP) for compound-treated group relative to the value for untreated control at 17 mg/kg dose (po) in spontaneously hypertensive rats(SHR); type: functional, Artery; procedure, shortened: as §1
# Rattus norvegicus [22] = test: […] systolic blood pressure (SBP) for compound-treated group relative to the value for untreated control at 8 mg/kg dose (po) in spontaneously hypertensive rats(SHR); type: functional, Artery; procedure, shortened: as §1
# Adrenergic receptor beta [23] = molecular target: T1, Adrenergic receptor beta; test: Evaluated for beta-receptor affinity determined in rat brain membrane fraction with [3H]- dihydroalprenolol; type: cell membranes
# Rattus norvegicus [24] = test: Percentage of fall in systolic blood pressure (SBP) at the following hours after dosing at 75 mg/kg (po) at 7.5 hr in spontaneously hypertensive rats(SHR); NS means not significant; type: functional, organism-based; set-up: dose 75 mg/kg; settings: Artery; procedure, shortened: as §1
# Rattus norvegicus [25] = species: Rattus norvegicus; test: animal or person; settings: iv, read-out: Inhibition
# Rattus norvegicus [26] = test: Percentage of fall in systolic blood pressure (SBP) at the following hours after dosing at 75 mg/kg (po) at 2 hr in spontaneously hypertensive rats(SHR); type: functional, Artery; procedure, shortened: as §1
# Rattus norvegicus [27] = test: Evaluated for the percentage inhibition of the depressor response of isoproterenol (0.25 mg/kg, iv) in spontaneously hypertensive rats at 150 mg/kg peroral dose;NI means no inhibition at 10 mg/kg, iv
# Rattus norvegicus [28] = test: Percentage of fall in systolic blood pressure (SBP) at the following hours after dosing at 17 mg/kg (po) at 7.5 hr in spontaneously hypertensive rats(SHR); type: functional, Artery; procedure, shortened: as §1
# Rattus norvegicus [29] = test: Percentage of fall in systolic blood pressure (SBP) at the following hours after dosing at 17 mg/kg (po) at 24 hr in spontaneously hypertensive rats(SHR);NS means not significant; type: functional, organism-based; set-up: dose 17 mg/kg; settings: Artery; procedure, shortened: as §1
# Rattus norvegicus [30] = test: Percentage of fall in systolic blood pressure (SBP) at the following hours after dosing at 17 mg/kg (po) at 2 hr in spontaneously hypertensive rats(SHR); type: functional, Artery; procedure, shortened: as §1
# Rattus norvegicus [31] = test: Percentage of fall in systolic blood pressure (SBP) at the following hours after dosing at 17 mg/kg (po) at 5 hr in spontaneously hypertensive rats(SHR); type: functional, Artery; procedure, shortened: as §1
# Rattus norvegicus [32] = test: Percentage of fall in systolic blood pressure (SBP) at the following hours after dosing at 8 mg/kg (po) at 2 hr in spontaneously hypertensive rats(SHR); type: functional, Artery; procedure, shortened: as §1
# Rattus norvegicus [33] = test: Percentage of fall in systolic blood pressure (SBP) at the following hours after dosing at 8 mg/kg (po) at 5 hr in spontaneously hypertensive rats(SHR);NS means not significant; type: functional, organism-based; set-up: dose 8 mg/kg; settings: Artery; procedure, shortened: as §1
# Rattus norvegicus [34] = test: Percentage of fall in systolic blood pressure (SBP) at the following hours after dosing at 8 mg/kg (po) at 7.5 hr in spontaneously hypertensive rats(SHR); type: functional, Artery; procedure, shortened: as §1
# Rattus norvegicus [35] = test: Percentage of fall in systolic blood pressure (SBP) at the following hours after dosing at 8 mg/kg (po) at 24 hr in spontaneously hypertensive rats(SHR);NS means not significant; type: functional, organism-based; set-up: dose 8 mg/kg; settings: Artery; procedure, shortened: as §1
Compound,Decrease in SBP (Rattus norvegicus [1]) [%],Decrease in SBP (Rattus norvegicus [3]) [%],Decrease in SBP (Rattus norvegicus [4]) [%],SBP (Rattus norvegicus [5]) [mmHg],Decrease in SBP (Rattus norvegicus [7]),Decrease in SBP (Rattus norvegicus [8]),Decrease in SBP (Rattus norvegicus [9]),further results
C=CCNCC(O)COc1ccc2c(=O)c(-c3ccccc3)c(-c3ccccc3)oc2c1 (stereo unspecified),9,10,11,197,,,,Decrease in SBP (Rattus norvegicus [2]): inactive; inhibition (Rattus norvegicus [6]): inactive
CC(C)(C)NCC(O)COc1ccc2c(=O)c(-c3ccccc3)c(-c3ccccc3)oc2c1.Cl (stereo unspecified),,,,196,inactive,inactive,inactive,Decrease in SBP (Rattus norvegicus [10]): inactive; Ki (Adrenergic receptor beta [11]): > 0.00005 M
CC(C)NCC(O)COc1ccc2c(=O)c(-c3ccccc3)c(-c3ccccc3)oc2c1.Cl (stereo unspecified),,,,,,,,Decrease in SBP (Rattus norvegicus [12]): 11%; Decrease in SBP (Rattus norvegicus [13]): inactive; Decrease in SBP (Rattus norvegicus [14]): 14%; Decrease in SBP (Rattus norvegicus [15]): 20%; Decrease in SBP (Rattus norvegicus [16]): inactive; Decrease in SBP (Rattus norvegicus [17]): 8%; Decrease in SBP (Rattus norvegicus [18]): inactive; Decrease in SBP (Rattus norvegicus [19]): 10%; inhibition (Rattus norvegicus [20]): inactive; SBP (Rattus norvegicus [21]): 195 mmHg; SBP (Rattus norvegicus [22]): 198 mmHg; Ki (Adrenergic receptor beta [23]): > 0.00005 M
CCCCCCNCC(O)COc1ccc2c(=O)c(-c3ccccc3)c(-c3ccccc3)oc2c1.Cl (stereo unspecified),,,,200,inactive,inactive,inactive,Decrease in SBP (Rattus norvegicus [24]): inactive
CC(C)NCC(O)COc1cccc2ccccc12 (stereo unspecified) [PROPRANOLOL],,,,212,inactive,inactive,inactive,Decrease in SBP (Rattus norvegicus [24]): inactive; inhibition in vivo at 10 mg/kg (Rattus norvegicus [25]): 100%
CCCCNCC(O)COc1ccc2c(=O)c(-c3ccccc3)c(-c3ccccc3)oc2c1 (stereo unspecified),,,11,199,inactive,inactive,inactive,Ki (Adrenergic receptor beta [11]): > 0.00005 M
O=c1c(-c2ccccc2)c(-c2ccccc2)oc2cc(OCC(O)CNC3CCCCC3)ccc12 (stereo unspecified),16,10,13,216,,inactive,,
CCC(C)NCC(O)COc1ccc2c(=O)c(-c3ccccc3)c(-c3ccccc3)oc2c1 (stereo unspecified),19,18,19,210,,,,Decrease in SBP (Rattus norvegicus [26]): 12%; inhibition (Rattus norvegicus [6]): inactive
CCCN(C)CC(O)COc1ccc2c(=O)c(-c3ccccc3)c(-c3ccccc3)oc2c1.O=C(O)/C=C\C(=O)O (stereo unspecified),18,9,10,199,,,,Decrease in SBP (Rattus norvegicus [26]): 7%; inhibition (Rattus norvegicus [6]): inactive
CCCCCNCC(O)COc1ccc2c(=O)c(-c3ccccc3)c(-c3ccccc3)oc2c1 (stereo unspecified),,,,191,inactive,inactive,inactive,Decrease in SBP (Rattus norvegicus [24]): inactive
Cl.O=c1c(-c2ccccc2)c(-c2ccccc2)oc2cc(OCC(O)CNC3CCCC3)ccc12 (stereo unspecified),18,23,23,200,,,,Decrease in SBP (Rattus norvegicus [26]): 10%; inhibition (Rattus norvegicus [27]): inactive
O=c1c(-c2ccccc2)c(-c2ccccc2)oc2cc(OCC(O)CNC3CC3)ccc12 (stereo unspecified),,,,,,,,Decrease in SBP (Rattus norvegicus [28]): 18%; Decrease in SBP (Rattus norvegicus [29]): inactive; Decrease in SBP (Rattus norvegicus [30]): 10%; Decrease in SBP (Rattus norvegicus [31]): 23%; Decrease in SBP (Rattus norvegicus [32]): 7%; Decrease in SBP (Rattus norvegicus [33]): inactive; Decrease in SBP (Rattus norvegicus [34]): 10%; Decrease in SBP (Rattus norvegicus [35]): inactive; inhibition (Rattus norvegicus [20]): inactive; SBP (Rattus norvegicus [21]): 193 mmHg; SBP (Rattus norvegicus [22]): 188 mmHg; Ki (Adrenergic receptor beta [11]): > 0.00005 M

# From ChEMBL document CHEMBL1123732, “Flavones. 1. Synthesis and antihypertensive activity of (3-phenylflavonoxy)propanolamines without beta-adrenoceptor antagonism” (J Med Chem, 1987)
